# ChEMBL document CHEMBL3232847, “Discovery of 6-phenylpyrimido[4,5-b][1,4]oxazines as potent and selective acyl CoA:diacylglycerol acyltransferase 1 (DGAT1) inhibitors with in vivo efficacy in rodents” (J Med Chem, 2014)
# Key:
# Cytochrome P450 1A2 = biological target: T1, Cytochrome P450 1A2 (Homo sapiens, UniProt P05177); assay: Inhibition of CYP1A2 (unknown origin) at 10 uM; type: ADME
# T1 sequence (P05177 whole entry): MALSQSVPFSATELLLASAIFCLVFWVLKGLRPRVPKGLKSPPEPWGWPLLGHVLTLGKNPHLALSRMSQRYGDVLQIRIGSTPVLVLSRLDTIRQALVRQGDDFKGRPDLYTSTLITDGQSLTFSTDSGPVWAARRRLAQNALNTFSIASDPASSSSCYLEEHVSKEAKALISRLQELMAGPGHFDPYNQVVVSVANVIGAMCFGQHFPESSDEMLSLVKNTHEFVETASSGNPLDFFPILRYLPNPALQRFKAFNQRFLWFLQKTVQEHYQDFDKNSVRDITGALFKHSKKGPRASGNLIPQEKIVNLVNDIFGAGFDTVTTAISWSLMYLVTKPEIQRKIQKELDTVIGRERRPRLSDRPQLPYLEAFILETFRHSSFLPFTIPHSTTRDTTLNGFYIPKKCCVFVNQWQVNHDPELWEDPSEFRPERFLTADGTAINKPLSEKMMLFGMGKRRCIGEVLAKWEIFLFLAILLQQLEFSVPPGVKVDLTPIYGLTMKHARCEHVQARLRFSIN
# Cytochrome P450 2D6 = Cytochrome P450 2D6 (Homo sapiens, UniProt P10635); assay: Inhibition of CYP2D6 (unknown origin) at 10 uM; type: ADME
# Chain of Cytochrome P450 2D6 (P10635 whole entry): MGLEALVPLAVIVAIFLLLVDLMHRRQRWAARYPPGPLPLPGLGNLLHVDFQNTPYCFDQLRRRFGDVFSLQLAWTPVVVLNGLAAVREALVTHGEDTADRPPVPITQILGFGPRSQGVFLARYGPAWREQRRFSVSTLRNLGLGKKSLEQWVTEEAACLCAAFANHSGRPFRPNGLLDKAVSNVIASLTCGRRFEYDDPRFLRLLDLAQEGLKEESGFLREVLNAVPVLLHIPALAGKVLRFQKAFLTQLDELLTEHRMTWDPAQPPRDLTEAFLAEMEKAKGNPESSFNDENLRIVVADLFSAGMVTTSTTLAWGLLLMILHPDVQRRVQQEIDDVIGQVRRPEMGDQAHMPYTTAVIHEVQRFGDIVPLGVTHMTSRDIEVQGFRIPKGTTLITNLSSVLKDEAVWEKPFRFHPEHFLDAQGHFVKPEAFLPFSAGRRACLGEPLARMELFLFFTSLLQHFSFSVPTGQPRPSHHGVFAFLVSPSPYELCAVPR
# Cytochrome P450 2C9 = Cytochrome P450 2C9 (Homo sapiens, UniProt P11712); assay: Inhibition of CYP2C9 (unknown origin) at 10 uM; type: ADME
# Chain of Cytochrome P450 2C9 (P11712 whole entry): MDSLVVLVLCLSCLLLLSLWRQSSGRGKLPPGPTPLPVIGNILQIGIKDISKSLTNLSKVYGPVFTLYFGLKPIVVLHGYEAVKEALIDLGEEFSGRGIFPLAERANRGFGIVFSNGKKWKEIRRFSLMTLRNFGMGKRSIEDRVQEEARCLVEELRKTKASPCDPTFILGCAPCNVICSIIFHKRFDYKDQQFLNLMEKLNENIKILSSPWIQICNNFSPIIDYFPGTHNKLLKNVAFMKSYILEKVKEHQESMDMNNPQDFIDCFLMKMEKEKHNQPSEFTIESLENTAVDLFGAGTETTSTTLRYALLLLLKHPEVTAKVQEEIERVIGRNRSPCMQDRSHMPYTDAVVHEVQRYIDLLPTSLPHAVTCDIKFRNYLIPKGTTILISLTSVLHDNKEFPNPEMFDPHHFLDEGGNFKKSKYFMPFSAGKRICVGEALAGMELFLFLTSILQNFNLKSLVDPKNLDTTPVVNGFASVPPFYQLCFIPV
# Cytochrome P450 3A4 = Cytochrome P450 3A4 (Homo sapiens, UniProt P08684); assay: Inhibition of CYP3A4 (unknown origin) at 10 uM; type: ADME
# Chain of Cytochrome P450 3A4 (P08684 whole entry): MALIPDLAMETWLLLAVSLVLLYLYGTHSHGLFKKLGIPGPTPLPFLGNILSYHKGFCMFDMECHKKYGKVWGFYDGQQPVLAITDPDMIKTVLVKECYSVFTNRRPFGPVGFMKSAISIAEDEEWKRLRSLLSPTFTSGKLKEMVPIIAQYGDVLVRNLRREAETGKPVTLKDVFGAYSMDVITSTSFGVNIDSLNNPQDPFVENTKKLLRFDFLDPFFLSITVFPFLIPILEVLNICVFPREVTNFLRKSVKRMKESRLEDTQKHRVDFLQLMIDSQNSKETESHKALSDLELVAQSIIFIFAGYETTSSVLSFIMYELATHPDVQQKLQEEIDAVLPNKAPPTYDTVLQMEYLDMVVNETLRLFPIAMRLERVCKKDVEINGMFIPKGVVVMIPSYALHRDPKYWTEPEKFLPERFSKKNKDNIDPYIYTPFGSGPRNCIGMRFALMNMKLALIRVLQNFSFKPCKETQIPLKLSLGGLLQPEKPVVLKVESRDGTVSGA
# Rattus norvegicus [1] = assay: Toxicity in Sprague-Dawley rat assessed as sebaceous gland atrophy at 100 to 500 mg/kg, po by 28-day multiple-dose toxicity study; type: organism-based; parameters: dose 100-500 mg/kg, route oral; conditions: in vivo
# Summary of the method: (§1)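 Sprague−Dawley rats were dosed po at 100 and 500 mg kg−1 day−1 for 28 days. Clinical pathology was assessed for treatment-related changes, including sebaceous gland atrophy.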
# Rattus norvegicus [2] = assay: Toxicity in Sprague-Dawley rat assessed as clinical pathology parameters at 100 to 500 mg/kg, po by 28-day multiple-dose toxicity study; type: organism-based; parameters: dose 100-500 mg/kg, route oral; conditions: in vivo; summary of the method: as §1
# Salmonella typhimurium = assay: Genotoxicity in Salmonella typhimurium; type: toxicity, organism-based; conditions: salmonella enterica subsp. enterica serovar typhimurium
# Cynomolgus monkey [3] = assay: Toxicity in cynomolgus monkey assessed as QTc interval prolongation at 1 mg/kg/day, po by 28-day multiple-dose toxicity study relative to control; type: organism-based, Macaca fascicularis; parameters: route oral; conditions: in vivo
# Summary of the method: (§2)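 Cynomolgus monkeys were dosed po at 1, 10 and 100 mg kg−1 day−1 for 28 days. Plasma ALT and AST were measured and QTc intervals were recorded, with eight monkeys in the 100 mg/kg group.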
# Cynomolgus monkey [4] = assay: Toxicity in cynomolgus monkey assessed as QTc interval prolongation at 10 mg/kg/day, po by 28-day multiple-dose toxicity study relative to control; type: organism-based, Macaca fascicularis; parameters: route oral; conditions: in vivo; summary of the method: as §2
# [5] = Clearance in Sprague-Dawley rat at 1 mg/kg, iv; type: ADME, organism-based; parameters: dose 1 mg/kg, route intravenous; conditions: in vivo
# [6] = test system: CHL (Chinese hamster lung cells); assay: Toxicity in CHL cells assessed as chromosomal aberration
# [7] = biological target: T2, Diacylglycerol O-acyltransferase 1 (Homo sapiens, UniProt O75907); assay: Inhibition of human liver flag-tagged DGAT1 expressed in baculovirus infected insect cells after 2 hrs by SPA
# T2 sequence (O75907 whole entry): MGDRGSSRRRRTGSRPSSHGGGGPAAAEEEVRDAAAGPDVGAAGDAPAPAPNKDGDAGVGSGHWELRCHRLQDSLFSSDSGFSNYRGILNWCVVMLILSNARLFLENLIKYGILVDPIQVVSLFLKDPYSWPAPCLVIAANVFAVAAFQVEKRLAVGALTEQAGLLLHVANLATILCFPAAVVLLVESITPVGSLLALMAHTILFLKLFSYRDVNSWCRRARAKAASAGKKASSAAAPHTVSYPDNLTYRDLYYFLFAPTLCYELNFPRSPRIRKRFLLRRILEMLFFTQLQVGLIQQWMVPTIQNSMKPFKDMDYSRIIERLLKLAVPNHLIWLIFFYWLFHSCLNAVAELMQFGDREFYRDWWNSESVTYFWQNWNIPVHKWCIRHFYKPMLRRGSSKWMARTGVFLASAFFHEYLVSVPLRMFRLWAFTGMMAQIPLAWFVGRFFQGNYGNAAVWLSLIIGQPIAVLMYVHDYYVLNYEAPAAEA
# Rattus norvegicus [8] = assay: Toxicity in Sprague-Dawley rat assessed as elevation of plasma ALT level at 50 mg/kg, iv administered as single dose; type: organism-based; parameters: dose 50 mg/kg, route intravenous; conditions: in vivo
# Rattus norvegicus [9] = assay: Toxicity in Sprague-Dawley rat assessed as elevation of plasma AST level at 50 mg/kg, iv administered as single dose; type: organism-based; parameters: dose 50 mg/kg, route intravenous; conditions: in vivo
smiles,measurement,setting,value
Cc1nc(N)c2c(n1)OC(C)(C)C(c1ccc([C@H]3CC[C@H](CC(=O)O)CC3)cc1)=N2,inhibition (INH),Cytochrome P450 1A2,Not Active
same,inhibition (INH),Cytochrome P450 2D6,Not Active
same,inhibition (INH),Cytochrome P450 2C9,Not Active
same,inhibition (INH),Cytochrome P450 3A4,Not Active
same,Activity,Rattus norvegicus [1],Toxic
same,Activity,Rattus norvegicus [2],Non-toxic
same,Activity,Salmonella typhimurium,Non-toxic
same,Activity,Cynomolgus monkey [3],Non-toxic
same,Activity,Cynomolgus monkey [4],Non-toxic
same,clearance,[5],3.5 mL/min/kg
same,Activity,[6],Toxic
CNc1ncnc2c1N=C(c1ccc(Br)cc1)CO2,IC50,[7],> 10 µM
CN(C)c1nc(N)c2c(n1)OCC(c1ccc(Br)cc1)=N2,IC50,[7],> 10 µM
Nc1nc(N)c2c(n1)OCC(c1ccc(Br)cc1)=N2,IC50,[7],> 10 µM
CC1(C)Oc2ncnc(N)c2C=C1c1ccc([C@H]2CC[C@H](CC(=O)O)CC2)cc1,clearance,[5],23.3 mL/min/kg
CC1(C)Oc2nc(C(F)(F)F)nc(N)c2N=C1c1ccc([C@H]2CC[C@H](CC(=O)O)CC2)cc1,clearance,[5],1.33 mL/min/kg
CN(C)c1ncnc2c1N=C(c1ccc(Br)cc1)CO2,IC50,[7],> 10 µM
Nc1cccc2c1N=C(c1ccc(Br)cc1)CO2,IC50,[7],> 10 µM
Nc1nc(O)nc2c1N=C(c1ccc(Br)cc1)CO2,IC50,[7],> 10 µM
CC1(C)Oc2nc(O)nc(N)c2N=C1c1ccc([C@H]2CC[C@H](CC(=O)O)CC2)cc1,Activity,Rattus norvegicus [8],Toxic
same,Activity,Rattus norvegicus [9],Toxic
CC1(C)Oc2ncnc(N)c2C=C1c1ccc2c(c1)CC[C@]21CC[C@@H](CC(=O)O)CC1,clearance,[5],21.7 mL/min/kg
